ChEMBL document CHEMBL3102831 (Bioorg Med Chem Lett, 2014)
Activity calls are given as the source filed them. The rule behind the calls is not given here.

What was measured:
HCT-116 [1] = test: Cytotoxicity against human HCT116 cells after 48 hrs by MTT assay; type: functional, cell-based; conditions: HCT-116, 48 h
HeLa = test: Cytotoxicity against human HeLa cells after 48 hrs by MTT assay; type: functional, cell-based
[2] = Cytotoxicity against human SPCA2 cells after 48 hrs by MTT assay; type: functional, cell-based; conditions: SPCA2, 48 h
CNE = test: Cytotoxicity against human CNE cells after 48 hrs by MTT assay; type: functional, cell-based
HepG2 = test: Cytotoxicity against human HepG2 cells after 48 hrs by MTT assay; type: functional, cell-based; conditions: HepG2, 48 h
HUVEC = test: Cytotoxicity against human HUVEC after 48 hrs by MTT assay; type: cell-based
HCT-116 [3] = test: Induction of apoptosis in human HCT116 cells assessed as necrotic cells at 5 uM after 24 hrs using annexin V-FITC/propidium iodide by flow cytometry (reference value: 2.8%); type: functional
HCT-116 [4] = test: Cell cycle arrest in human HCT116 cells assessed as accumulation at G2 phase at 3 uM after 48 hrs using propidium iodide staining by FACS analysis (reference value: 24.09%); type: functional
HCT-116 [5] = test: Induction of apoptosis in human HCT116 cells assessed as viable cells at 3 uM after 24 hrs using annexin V-FITC/propidium iodide by flow cytometry (reference value: 90%); type: functional; conditions: HCT-116, 24 h, read-out: Activity
HCT-116 [6] = test: Induction of apoptosis in human HCT116 cells assessed as early apoptotic cells at 5 uM after 24 hrs using annexin V-FITC/propidium iodide by flow cytometry (reference value: 3.9%); type: functional
HCT-116 [7] = test: Induction of apoptosis in human HCT116 cells assessed as necrotic cells at 3 uM after 24 hrs using annexin V-FITC/propidium iodide by flow cytometry (reference value: 2.8%); type: functional
HCT-116 [8] = test: Induction of apoptosis in human HCT116 cells assessed as apoptotic morphology at 3 to 5 uM after 24 hrs by Hoechst […] staining; type: functional, cell-based
Outline: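 HCT116 cells were treated with compound at 3 and 5 µM for 24 h, alongside 24 h untreated controls. Cells were stained with Hoechst 33258 and examined by fluorescence microscopy. Bright blue nuclei from chromatin condensation and karyopyknosis were scored as apoptotic, and uniform light blue nuclei as live.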

DNA [9] = test: Binding affinity to calf thymus DNA at compound and GelRed ratio 1:1 to 9:1 by fluorescence emission spectra analysis; type: nucleic-acid assay; conditions: Bos taurus
Outline: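 Competitive displacement assay. GelRed was pre-incubated with ct-DNA for 30 min at [GelRed]/[DNA] = 1:10, then titrated with compound. Emission was read around 590 nm with 350 nm excitation. Quenching constant Kq was obtained by linear Stern–Volmer fitting.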

HCT-116 [10] = test: Cell cycle arrest in human HCT116 cells assessed as accumulation at S phase at 3 uM after 48 hrs using propidium iodide staining by FACS analysis (reference value: 36.84%); type: functional
HCT-116 [11] = test: Induction of apoptosis in human HCT116 cells assessed as activation of caspase 3 and 8 after 24 hrs by RT-PCR analysis; type: functional, cell-based
HCT-116 [12] = test: Cell cycle arrest in human HCT116 cells assessed as accumulation at G1 phase at 5 uM after 48 hrs using propidium iodide staining by FACS analysis (reference value: 39.08%); type: functional
HCT-116 [13] = test: Induction of apoptosis in human HCT116 cells assessed as late apoptotic cells at 3 uM after 24 hrs using annexin V-FITC/propidium iodide by flow cytometry (reference value: 3.3%); type: functional
HCT-116 [14] = test: Induction of apoptosis in human HCT116 cells assessed as viable cells at 5 uM after 24 hrs using annexin V-FITC/propidium iodide by flow cytometry (reference value: 90%); type: functional; conditions: HCT-116, 24 h, read-out: Activity
DNA [15] = test: Binding affinity to calf thymus DNA at 1.5 x 10^-5 M by circular dichroism analysis; type: nucleic-acid assay; conditions: Bos taurus
Outline: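 Circular dichroism spectra recorded on ct-DNA at 1.5 × 10^-4 M, alone and with compound at 1.5 × 10^-5 M. Spectra compared with and without compound.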

DNA [16] = test: Binding affinity to calf thymus DNA at DNA and compound ratio 1:1 to 6:1 by UV-vis absorption spectra analysis; type: nucleic-acid assay; conditions: Bos taurus
DNA [17] = test: Binding affinity to F32T oligonucleotide DNA assessed as change in melting temperature by FRET assay
HCT-116 [18] = test: Cell cycle arrest in human HCT116 cells assessed as accumulation at G1 phase at 3 uM after 48 hrs using propidium iodide staining by FACS analysis (reference value: 39.08%); type: functional
HCT-116 [19] = test: Cell cycle arrest in human HCT116 cells assessed as accumulation at S phase at 5 uM after 48 hrs using propidium iodide staining by FACS analysis (reference value: 36.84%); type: functional
HCT-116 [20] = test: Induction of apoptosis in human HCT116 cells assessed as late apoptotic cells at 5 uM after 24 hrs using annexin V-FITC/propidium iodide by flow cytometry (reference value: 3.3%); type: functional
HCT-116 [21] = test: Induction of apoptosis in human HCT116 cells assessed as change in mitochondrial membrane potential at 3 to 5 uM after 24 hrs by JC-1 staining; type: functional, cell-based
Outline: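 HCT116 cells were exposed for 24 h at 3 and 5 µM, with untreated 24 h controls, then stained with JC-1. Monomer and J-aggregates were excited at 514 and 585 nm. Emission was collected at 515–545 nm (green) and 570–600 nm (red), and cells were imaged by fluorescence microscopy.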

HCT-116 [22] = test: Induction of apoptosis in human HCT116 cells assessed as early apoptotic cells at 3 uM after 24 hrs using annexin V-FITC/propidium iodide by flow cytometry (reference value: 3.9%); type: functional
HCT-116 [23] = test: Cell cycle arrest in human HCT116 cells assessed as accumulation at G2 phase at 5 uM after 48 hrs using propidium iodide staining by FACS analysis (reference value: 24.09%); type: functional
[24] = Cytotoxicity against human COLO320DM cells; type: functional, cell-based; conditions: COLO 320DM
HCT-116 [25] = test: Cytotoxicity against human HCT116 cells; type: functional, cell-based

Question: Which IC50 (HCT-116 [1]) does the source give for `CCOP(=O)(OCC)C(NC(=O)c1cc(O)c2c(c1)C(=O)c1cccc(O)c1C2=O)c1ccccc1Cl` (stereo not drawn) here?
Answer: Its IC50 is 48.2 µM.

Question: And the IC50 (HeLa)?
Answer: The IC50 was 35.2 µM.

Question: And the IC50 [2]?
Answer: The IC50 was 28.3 µM.

Question: And the IC50 (CNE)?
Answer: Its IC50 is 68 µM.

Question: What about the IC50 (HepG2) of the same molecule?
Answer: Its IC50 is 39.2 µM.

Question: And the IC50 (HUVEC)?
Answer: The IC50 was over 100 µM.

Question: Which results are given for `CCOP(=O)(OCC)C(NC(=O)c1cc(O)c2c(c1)C(=O)c1cccc(O)c1C2=O)c1cccc(OC)c1` (stereo not drawn)?
Answer: Activity (HCT-116 [3]): 2.6%; Activity (HCT-116 [4]): 20.09%; viability at 3 µM (HCT-116 [5]): 53%; Activity (HCT-116 [6]): 33.5%; IC50 (HCT-116 [1]): 5.32 µM; Activity (HCT-116 [7]): 4%; Activity (HCT-116 [8]): Active; Kq (DNA [9]): 1660; Activity (HCT-116 [10]): 34.66%; Activity (HCT-116 [11]): Dose-dependent effect; Activity (HCT-116 [12]): 49.67%; Activity (HCT-116 [13]): 10.5%; IC50 (HeLa): 19.3 µM; viability at 5 µM (HCT-116 [14]): 57.5%; Activity (DNA [15]): Active; Kb (DNA [16]): 1.03 ×10⁴ /M; ΔTm (DNA [17]): 3.1 °C; Activity (HCT-116 [18]): 45.26%; Activity (HCT-116 [19]): 32.44%; IC50 [2]: 28.3 µM; Activity (HCT-116 [20]): 6.5%; Activity (HCT-116 [21]): Active; Activity (HCT-116 [22]): 32.5%; IC50 (CNE): 24.1 µM; IC50 (HepG2): 22.1 µM; Activity (HCT-116 [23]): 17.9%; IC50 (HUVEC): > 100 µM

Question: Which IC50 (HCT-116 [1]) does the source give for `CCOP(=O)(OCC)C(NC(=O)c1cc(O)c2c(c1)C(=O)c1cccc(O)c1C2=O)c1cccc(F)c1` (stereo not drawn) here?
Answer: The IC50 was 16.7 µM.

Question: What about the IC50 (HeLa) of the same molecule?
Answer: Its IC50 is 64.8 µM.

Question: What about the IC50 [2] of the same molecule?
Answer: Its IC50 is 55.4 µM.

Question: And the IC50 (CNE)?
Answer: Its IC50 is 49.2 µM.

Question: What about the IC50 (HepG2) of the same molecule?
Answer: Its IC50 is 56.8 µM.

Question: And the IC50 (HUVEC)?
Answer: The IC50 was over 100 µM.

Question: With `CCOP(=O)(OCC)C(NC(=O)c1cc(O)c2c(c1)C(=O)c1cccc(O)c1C2=O)c1ccc(C)cc1` (stereo not drawn) as the molecule, how does the IC50 (HCT-116 [1]) read?
Answer: The IC50 was 54.3 µM.

Question: What about the IC50 (HeLa) of the same molecule?
Answer: The IC50 was 89 µM.

Question: What about the IC50 [2] of the same molecule?
Answer: The IC50 was 74.4 µM.

Question: And the IC50 (CNE)?
Answer: The IC50 was 79.4 µM.

Question: What about the IC50 (HepG2) of the same molecule?
Answer: Its IC50 is 77.9 µM.

Question: And the IC50 (HUVEC)?
Answer: Its IC50 is over 100 µM.

Question: For `CCOP(=O)(OCC)C(NC(=O)c1cc(O)c2c(c1)C(=O)c1cccc(O)c1C2=O)c1cccc(Cl)c1` (stereo not drawn), which IC50 (HCT-116 [1]) is on record?
Answer: The IC50 was 22.4 µM.

Question: What about the IC50 (HeLa) of the same molecule?
Answer: The IC50 was 73.2 µM.

Question: What about the IC50 [2] of the same molecule?
Answer: Its IC50 is 77 µM.

Question: And the IC50 (CNE)?
Answer: The IC50 was 45.6 µM.

Question: And the IC50 (HepG2)?
Answer: Its IC50 is 72 µM.

Question: And the IC50 (HUVEC)?
Answer: Its IC50 is over 100 µM.

Question: What does the source list for `CCOP(=O)(OCC)C(NC(=O)c1cc(O)c2c(c1)C(=O)c1cccc(O)c1C2=O)c1ccc(Cl)cc1` (stereo not drawn)?
Answer: IC50 (HCT-116 [1]): 61.2 µM; IC50 (HeLa): 87.5 µM; IC50 [2]: 89.5 µM; IC50 (CNE): 55.8 µM; IC50 (HepG2): 87.3 µM; IC50 (HUVEC): > 100 µM

Question: For `CCOP(=O)(OCC)C(NC(=O)c1cc(O)c2c(c1)C(=O)c1cccc(O)c1C2=O)c1ccc(OC)cc1` (stereo not drawn), which IC50 (HCT-116 [1]) is on record?
Answer: The IC50 was 22.1 µM.

Question: And the IC50 (HeLa)?
Answer: The IC50 was 40.1 µM.

Question: And the IC50 [2]?
Answer: The IC50 was 38.9 µM.

Question: What about the IC50 (CNE) of the same molecule?
Answer: Its IC50 is 42.9 µM.

Question: And the IC50 (HepG2)?
Answer: Its IC50 is 44.4 µM.

Question: And the IC50 (HUVEC)?
Answer: Its IC50 is over 100 µM.

Question: Which results are given for `CCOP(=O)(OCC)C(NC(=O)c1cc(O)c2c(c1)C(=O)c1cccc(O)c1C2=O)c1ccccc1F` (stereo not drawn)?
Answer: IC50 (HCT-116 [1]): 36.6 µM; IC50 (HeLa): 94.2 µM; IC50 [2]: 79.9 µM; IC50 (CNE): 67.6 µM; IC50 (HepG2): 71.2 µM; IC50 (HUVEC): > 100 µM

Question: For `O=C(O)c1cc(O)c2c(c1)C(=O)c1cccc(O)c1C2=O` [RHEIN], which IC50 [24] is on record?
Answer: The IC50 was 62.5 µM.

Question: What about the ΔTm (DNA [17]) of the same molecule?
Answer: The ΔTm was 2 °C.

Question: What about the IC50 (HCT-116 [25]) of the same molecule?
Answer: The IC50 was 135 µM.

Question: What about the IC50 (HUVEC) of the same molecule?
Answer: Its IC50 is 89.7 µM.
